Data: publication PMC9883262 (Molecular Metabolism, 2023)

System: MMP-9 secreted by MCF-7 cells
Test: Gelatin zymography MMP-9 secretion, MCF-7
Type: cell-based
Settings: 80 nM PMA, serum-free medium, MCF-7, vs basal (MMP-9 not detectable)
In short: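 Cells attached overnight, then treated 24 or 48 h with test compound or DMSO vehicle in serum-free medium. Conditioned medium was acetone-precipitated (4 volumes, −20 °C, 2 h), and pellets were taken up in non-reducing SDS buffer. Samples were run on a 7.5% gel with 1 mg/mL gelatin, washed in Triton X-100/CaCl2/ZnCl2, incubated overnight at 37 °C, and Coomassie-stained. Mean ± SD of three independent experiments.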

## CCCCCCCCCCCCCC(=O)O[C@@H]1[C@@H](C)[C@@]2(O)[C@@H](C=C(CO)C[C@]3(O)C(=O)C(C)=C[C@@H]23)[C@@H]2C(C)(C)[C@]12OC(C)=O [PMA, phorbol 12-myristate 13-acetate]
  secreted MMP-9 level, PMA stimulation: drastically increased
